Data on eleven compounds can be found in ChEMBL document CHEMBL2406971, “Optimization of Arylamides as Novel, Potent and Brain-penetrant Antiprion Lead Compounds” (ACS Med Chem Lett, 2013).

The nature of data set [1]: Cytotoxicity against mouse ScN2a-cl3 cells after 5 days by calcein-AM assay. The format is cell-based, N2a-cl3. Particulars: read-out: LD50. An outline of the steps: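 Run alongside every EC50 measurement. Toxicity toward ScN2a-cl3 cells scored with the fluorescent probe calcein-AM.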
Data set [2] is described as follows: Ratio of drug level in brain to plasma in CD-1 mouse at 10 mg/kg, po. The format is ADME, organism-based. On the set-up: dose 10 mg/kg, route oral. The settings on record: brain and plasma, read-out: BPR.
In a further data set the test system is Plasma. Put plainly: Cmax in CD-1 mouse plasma at 10 mg/kg, po after 6 hrs by LC/MS analysis. The format is ADME, organism-based. Further details: dose 10 mg/kg, route oral. The settings on record: in vivo.
Data set [3] is described as follows: AUC (0 to 6 hrs) in CD-1 mouse plasma at 10 mg/kg, po by LC/MS analysis. The format is ADME, organism-based. Further details: time < 6 hr, dose 10 mg/kg, route oral.
A further data set concerns Brain. Briefly: Cmax in CD-1 mouse brain at 10 mg/kg, po after 6 hrs by LC/MS analysis. The format is ADME, organism-based. On the set-up: dose 10 mg/kg, route oral. The settings on record: in vivo.
The nature of data set [4]: AUC (0 to 6 hrs) in CD-1 mouse brain at 10 mg/kg, po by LC/MS analysis. On the set-up: time < 6 hr, dose 10 mg/kg, route oral. The format is ADME, organism-based.
For a further data set, the system named is Liver. Put plainly: Half life in mouse liver microsomes at 1 uM by LC/MS/MS analysis. The format is ADME, Microsome. A general note: Microsomes from liver hold many membrane-bound enzymes, among them those of drug oxidation.

For `CCN1CCN(c2ccc(NC(=O)c3ccc(-c4ccncc4)cc3)cc2)CC1`, the CC50 at 120 h in data set [1] is above 10 µM.
As a reminder, the Cmax is the peak of the concentration-time curve. In general, AUC(0-t) refers to the area under the concentration-time curve up to a stated or last time point. Read a high AUC(0-t) as high exposure. Turning to `CCN1CCN(c2ccc(NC(=O)c3ccc(-c4ccccc4)cc3)cc2)CC1`, the Kp in data set [2] was at most 10. Besides, the Cmax in the data set with Plasma came to 370 nM; in the data set on Brain, 7950 nM. Moreover, the AUC(0-t) at 6 h in data set [3] amounted to 1.09 µM·h; in data set [4] it was 25.4 µM·h.
On to `CC(C)N1CCN(c2ccc(NC(=O)c3ccc(-c4ccccn4)cc3)nc2)CC1`, for which the Cmax is 340 nM in the data set with Plasma and 6000 nM in the data set on Brain. The AUC(0-t) at 6 h in data set [3] came out at 1.26 µM·h; in data set [4], 22.3 µM·h. Moreover, the CC50 at 120 h in data set [1] was above 10 µM.
For `CC(C)N1CCN(c2ccc(NC(=O)c3ccc(-c4ccccn4)cc3)cc2)CC1`, in that order: 320 nM, 90 nM, 1.2 µM·h, 0.28 µM·h and above 10 µM.
Regarding `CC(C)N1CCN(c2ccc(NC(=O)c3ccc(-c4ccccn4)cc3)cc2F)CC1`, the Cmax with Plasma turned out to be 460 nM; in the data set on Brain, 6750 nM. The AUC(0-t) at 6 h in data set [3] was 2.28 µM·h; in data set [4], 28.7 µM·h. Besides, in data set [1], the CC50 at 120 h was above 10 µM.
Consider `CN1CCN(c2ccc(NC(=O)c3ccc(-c4ccccc4)cc3)cc2)CC1`, for which the CC50 at 120 h in data set [1] is above 5 µM.
The same measure, in the same setting: for `CC(C)N1CCN(c2ccc(NC(=O)c3ccc(-c4ccccn4)cc3)cn2)CC1` the value was above 10 µM.
Turning to `CC(C)N1CCN(c2ccc(NC(=O)c3ccc(-c4ccccn4)cc3)c(F)c2)CC1`, the Cmax amounted to 650 nM in the data set with Plasma and 17300 nM in the data set with Brain. Further, the AUC(0-t) at 6 h turned out to be 1.46 µM·h in data set [3] and 39.8 µM·h in data set [4]. The CC50 at 120 h in data set [1] was above 10 µM.
Turning to `CCN1CCN(c2ccc(NC(=O)c3ccc(-c4cccnc4)cc3)cc2)CC1`, the t1/2 in the data set with Liver was 29.2 min. Moreover, the Cmax came out at 210 nM in the data set with Plasma and 1440 nM in the data set with Brain. Besides, the AUC(0-t) at 6 h in data set [3] worked out at 0.25 µM·h; in data set [4], 3.32 µM·h. The CC50 at 120 h in data set [1] is above 10 µM.
As for `CC(C)N1CCN(c2ccc(NC(=O)c3ccc(-c4ccccc4)cc3)cc2)CC1`, the Kp in data set [2] is at most 10. In addition, the Cmax worked out at 270 nM in the data set on Plasma and 2520 nM in the data set on Brain. The AUC(0-t) at 6 h amounted to 0.97 µM·h in data set [3] and 7.48 µM·h in data set [4]. Besides, the CC50 at 120 h in data set [1] was above 10 µM.
`CCN1CCN(c2ccc(NC(=O)c3ccc(-c4ccccn4)cc3)cc2)CC1` displayed a t1/2 in the data set with Liver of 27 min. Moreover, the maximum concentration (Cmax) with Plasma came out at 280 nM; in the data set on Brain it was 6230 nM. Also, the values for the AUC(0-t) at 6 h in data set [3] and in data set [4] were 1.05 µM·h and 24.2 µM·h, respectively. For the same compound, in data set [1], the CC50 at 120 h is above 10 µM.
